# Test results: ChEMBL document CHEMBL3124843, “Synthesis, cytostatic, antimicrobial, and anti-HCV activity of 6-substituted 7-(het)aryl-7-deazapurine ribonucleosides” (J Med Chem, 2014)
# Calls of active or inactive are those of the source. No rule for the calls is given here.
# What was measured:
# [1] = Cytotoxicity against human HuH7 cells infected with Hepatitis C virus subtype 2a; type: cell-based, Huh-7
# Hepatitis C virus [2] = experiment: Antiviral activity against Hepatitis C virus subtype 2a infected in human HuH7 cells; type: functional, organism-based, Hepacivirus hominis; settings: genotype 2a, Huh-7
# [3] = Cytotoxicity against human HuH7 cells infected with Hepatitis C virus subtype 1b; type: cell-based, Huh-7
# Hepatitis C virus [4] = experiment: Antiviral activity against Hepatitis C virus subtype 1b infected in human HuH7 cells; type: functional, organism-based, Hepacivirus hominis; settings: genotype 1b, Huh-7
# Candida tropicalis = experiment: Antifungal activity against Candida tropicalis after 48 hrs; type: functional, organism-based
# Pichia kudriavzevii = experiment: Antifungal activity against Candida crusei after 48 hrs; type: functional, organism-based
# Candida parapsilosis = experiment: Antifungal activity against Candida parapsilosis after 48 hrs; type: functional, organism-based
# Candida albicans = experiment: Antifungal activity against Candida albicans after 48 hrs; type: functional, organism-based
# Pseudomonas aeruginosa [5] = experiment: Antibacterial activity against multi-resistant Pseudomonas aeruginosa A/16575 after 24 hrs; type: functional, organism-based
# Escherichia coli [6] = experiment: Antibacterial activity against multi-resistant Escherichia coli C/16702 after 24 hrs; type: functional, organism-based
# [7] = system: Staphylococcus haemolyticus; experiment: Antibacterial activity against methicillin-resistant Staphylococcus haemolyticus A/16568 after 24 hrs; type: functional, organism-based
# Staphylococcus aureus [8] = experiment: Antibacterial activity against methicillin-resistant Staphylococcus aureus MRSA 4591 after 24 hrs; type: functional, organism-based
# Pseudomonas aeruginosa [9] = experiment: Antibacterial activity against Pseudomonas aeruginosa CCM 3955 after 24 hrs; type: functional, organism-based
# Escherichia coli [10] = experiment: Antibacterial activity against Escherichia coli CCM 3954 after 24 hrs; type: functional, organism-based
# Staphylococcus aureus [11] = experiment: Antibacterial activity against Staphylococcus aureus CCM 3953 after 24 hrs; type: functional, organism-based
# Enterococcus faecalis = experiment: Antibacterial activity against Enterococcus faecalis CCM 4224 after 24 hrs; type: functional, organism-based
# [12] = Antiproliferative activity against human HeLaS3 cells after 72 hrs by XTT assay; type: functional, cell-based; settings: HeLa S3, 72 h
# Summary of the method: (§1)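 Antiproliferative test on HL-60 promyelocytic leukemia and HeLa S3 cervical carcinoma cells growing in liquid suspension.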
# HL-60 = experiment: Antiproliferative activity against human HL60 cells after 72 hrs by XTT assay; type: functional, cell-based; settings: HL-60, 72 h; summary of the method: as §1
# HepG2 = experiment: Antiproliferative activity against human HepG2 cells after 72 hrs by XTT assay; type: functional, cell-based; settings: HepG2, 72 h
# MRC5 = experiment: Cytostatic activity against human MRC5 cells after 72 hrs by MTT assay; type: ADME, cell-based; settings: MRC5, 72 h
# Summary of the method: (§2)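 IC50 is the concentration that cuts cell growth by 50%, read by quantitative metabolic MTT staining after a 3-day treatment. The resistant sublines were made by raising the concentration of the cytotoxic drug step by step. CEM-DNR-bulk (daunorubicin-selected) stably overexpresses mrp-1. K562-TAX (paclitaxel-selected) expresses only mdr-1. HCT116p53−/− carries null p53 alleles. BJ and MRC-5 are nonmalignant fibroblasts.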
# BJ = experiment: Cytostatic activity against human BJ cells after 72 hrs by MTT assay; type: ADME, cell-based; summary of the method: as §2
# HCT-116 [13] = experiment: Cytostatic activity against p53-deficient human HCT116 cells after 72 hrs by MTT assay; type: functional, cell-based; settings: HCT-116, 72 h; summary of the method: as §2
# HCT-116 [14] = experiment: Cytostatic activity against human HCT116 cells after 72 hrs by MTT assay; type: functional, cell-based; settings: HCT-116, 72 h; summary of the method: as §2
# A549 = experiment: Cytostatic activity against human A549 cells after 72 hrs by MTT assay; type: functional, cell-based; settings: A549, 72 h; summary of the method: as §2
# K562 [15] = experiment: Cytostatic activity against paclitaxel-resistant human K562 cells after 72 hrs by MTT assay; type: functional, cell-based; settings: K562, 72 h; summary of the method: as §2
# K562 [16] = experiment: Cytostatic activity against human K562 cells after 72 hrs by MTT assay; type: functional, cell-based; settings: K562, 72 h; summary of the method: as §2
# [17] = Cytostatic activity against human CEM-DNR-bulk cells after 72 hrs by MTT assay; type: functional, cell-based; summary of the method: as §2
# CCRF-CEM = experiment: Cytostatic activity against human CCRF-CEM cells after 72 hrs by MTT assay; type: functional, cell-based; summary of the method: as §2
SMILES,CC50 [1],EC50 (Hepatitis C virus [2]),CC50 [3],EC50 (Hepatitis C virus [4]),Activity (Candida tropicalis),Activity (Pichia kudriavzevii),Activity (Candida parapsilosis),Activity (Candida albicans),Activity (Pseudomonas aeruginosa [5]),Activity (Escherichia coli [6]),Activity [7],Activity (Staphylococcus aureus [8]),Activity (Pseudomonas aeruginosa [9]),Activity (Escherichia coli [10]),Activity (Staphylococcus aureus [11]),Activity (Enterococcus faecalis),IC50 [12],IC50 (HL-60),IC50 (HepG2),IC50 (MRC5),also measured
CN(C)c1ncnc2c1c(-c1cccs1)cn2[C@@H]1O[C@H](CO)[C@@H](O)[C@H]1O,> 44 µM,> 44 µM,> 44 µM,16.8 µM,inactive,inactive,inactive,inactive,inactive,inactive,inactive,inactive,inactive,inactive,inactive,inactive,> 20 µM,11.8 µM,> 20 µM,> 100 µM,IC50 (BJ): > 100 µM; IC50 (HCT-116 [13]): > 20 µM; IC50 (HCT-116 [14]): > 20 µM; IC50 (A549): > 20 µM; IC50 (K562 [15]): > 20 µM; IC50 (K562 [16]): > 20 µM; IC50 [17]: > 20 µM; IC50 (CCRF-CEM): > 20 µM
Cc1nc(N)c2c(-c3ccccc3)cn([C@@H]3O[C@H](CO)[C@@H](O)[C@H]3O)c2n1,> 44 µM,> 44 µM,> 44 µM,> 44 µM,inactive,inactive,inactive,inactive,inactive,inactive,inactive,inactive,inactive,inactive,inactive,inactive,> 20 µM,> 20 µM,> 20 µM,> 100 µM,IC50 (BJ): > 100 µM; IC50 (HCT-116 [13]): > 20 µM; IC50 (HCT-116 [14]): > 100 µM; IC50 (A549): > 20 µM; IC50 (K562 [15]): > 20 µM; IC50 (K562 [16]): > 20 µM; IC50 [17]: > 20 µM; IC50 (CCRF-CEM): > 20 µM
Cc1nc(N)c2c(-c3ccco3)cn([C@@H]3O[C@H](CO)[C@@H](O)[C@H]3O)c2n1,> 44 µM,> 44 µM,> 44 µM,> 44 µM,inactive,inactive,inactive,inactive,inactive,inactive,inactive,inactive,inactive,inactive,inactive,inactive,> 20 µM,> 20 µM,> 20 µM,> 100 µM,IC50 (BJ): > 100 µM; IC50 (HCT-116 [13]): > 20 µM; IC50 (HCT-116 [14]): > 20 µM; IC50 (A549): > 20 µM; IC50 (K562 [15]): > 20 µM; IC50 (K562 [16]): > 20 µM; IC50 [17]: > 20 µM; IC50 (CCRF-CEM): > 100 µM
